ChEMBL document CHEMBL1275435, “A naturally occurring proline-to-alanine amino acid change in Fks1p in Candida parapsilosis, Candida orthopsilosis, and Candida metapsilosis accounts for reduced echinocandin susceptibility” (Antimicrob Agents Chemother, 2008)
In brackets after ≈: the same amount, converted by molar mass. *1 amine or outer side, *2 acyl side, *3 side chain or, on linkers, in order; H or OH if unused. Where a SMILES comes first, the peptide text is derived from it. Bridges are numbered along the chain shown (N, C = ends). [ ]: non-standard residue; d: D form. The star is where a group is joined. hTyr(3S-OH,4S-OH,3'-OSO3H) = N[C@H](C(=O)O)[C@H](O)[C@@H](O)c1ccc(O)c(OS(=O)(=O)O)c1; Orn(4R-OH,5R-OH) = O=C([C@H](C[C@@H](O)[C@@H](O)N[*:3])N[*:1])[*:2]; Pro(3S-OH,4S-Me) = C[C@H]1CN[C@H](C(=O)O)[C@H]1O; X1 = CCCCCOc1ccc(-c2cc(-c3ccc(C(=O)*)cc3)no2)cc1; Gln(3R-OH) = NC(=O)C[C@@H](O)[C@H](N)C(=O)O; Hyp = O=C(O)[C@@H]1C[C@@H](O)CN1

Key:
[1] = test system: Saccharomyces cerevisiae; assay: Antifungal activity against Saccharomyces cerevisiae BY4742 by CLSI method; format: functional
[2] = test system: Candida albicans; assay: Antifungal activity against Candida albicans Sc5314 by CLSI method; format: functional
[3] = test system: Saccharomyces cerevisiae; assay: Antifungal activity against FKS1 deficient Saccharomyces cerevisiae BY4742 by CLSI method; format: functional
[4] = Inhibition of Candida metapsilosis 960161 glucan synthase assessed as [3H]UDPG incorporation
Outline: (§1)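 Cells were grown with vigorous shaking at 30°C to early stationary phase in YPD. Membrane GS was partially purified by product entrapment, using 10-fold more cells for low-activity strains. The polymerization assay was started by adding GS, with drug serially diluted from 0.01 to 10,000 ng/ml. Reactions ran 60 min at 25°C and were stopped on ice. IC50 came from sigmoidal variable-slope fits, as arithmetic means ± SD of three repetitions on three days.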

[5] = test system: Candida albicans; assay: Antifungal activity against Candida albicans ATCC 36082 by CLSI method; format: functional
[6] = Inhibition of Candida albicans M122 glucan synthase assessed as [3H]UDPG incorporation; outline: as §1
[7] = Inhibition of Candida parapsilosis H5 glucan synthase assessed as [3H]UDPG incorporation; outline: as §1
[8] = test system: Candida metapsilosis; assay: Antifungal activity against Candida metapsilosis 960161 by CLSI method; format: functional; details: Lodderomyces metapsilosis
[9] = Inhibition of Candida parapsilosis H4 glucan synthase assessed as [3H]UDPG incorporation; outline: as §1
[10] = test system: Candida parapsilosis; assay: Antifungal activity against Candida parapsilosis ATCC 22019 by CLSI method; format: functional; details: Lodderomyces parapsilosis
[11] = test system: Candida albicans; assay: Antifungal activity against Candida albicans ATCC 90028 by CLSI method; format: functional
[12] = Inhibition of Candida metapsilosis am-2006-0113 glucan synthase assessed as [3H]UDPG incorporation; outline: as §1
[13] = test system: Nakaseomyces glabratus; assay: Antifungal activity against Candida glabrata T51916 by CLSI method; format: functional
[14] = test system: Candida albicans; assay: Antifungal activity against Candida albicans M122 by CLSI method; format: functional
[15] = Inhibition of Candida parapsilosis ATCC 22019 glucan synthase by assessed as [3H]UDPG incorporation; outline: as §1
[16] = Inhibition of Candida glabrata T51916 glucan synthase assessed as [3H]UDPG incorporation; design: species or system Nakaseomyces glabratus; outline: as §1
[17] = Inhibition of Candida orthopsilosis H10 glucan synthase assessed as [3H]UDPG incorporation; outline: as §1
[18] = test system: Saccharomyces cerevisiae; assay: Antifungal activity against Saccharomyces cerevisiae BY4742-FKS1P649A mutant by CLSI method; format: functional
Outline: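 Broth microdilution following CLSI M27-A2, run in YPD broth (1% yeast extract, 2% Bacto peptone, 2% dextrose). MICs are geometric means of at least three repetitions on three separate days.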

[19] = test system: Nakaseomyces glabratus; assay: Antifungal activity against Candida glabrata ATCC 90030 by CLSI method; format: functional
[20] = Inhibition of Candida albicans Sc5314 glucan synthase assessed as [3H]UDPG incorporation; outline: as §1
[21] = Inhibition of Candida albicans ATCC 36082 glucan synthase assessed as [3H]UDPG incorporation; outline: as §1
[22] = Inhibition of Candida orthopsilosis 981224 glucan synthase assessed as [3H]UDPG incorporation; outline: as §1
[23] = Inhibition of Candida albicans ATCC 90028 glucan synthase assessed as [3H]UDPG incorporation; outline: as §1
[24] = Inhibition of Saccharomyces cerevisiae BY4742 glucan synthase assessed as [3H]UDPG incorporation; outline: as §1
[25] = test system: Candida metapsilosis; assay: Antifungal activity against Candida metapsilosis am-2006-0113 by CLSI method; format: functional; details: Lodderomyces metapsilosis
[26] = test system: Candida parapsilosis; assay: Antifungal activity against Candida parapsilosis H4 by CLSI method; format: functional; details: Lodderomyces parapsilosis
[27] = test system: Candida parapsilosis; assay: Antifungal activity against Candida parapsilosis H5 by CLSI method; format: functional; details: Lodderomyces parapsilosis
[28] = Inhibition of Saccharomyces cerevisiae BY4742-FKS1P649A mutant glucan synthase assessed as [3H]UDPG incorporation; outline: as §1
[29] = Inhibition of Candida glabrata ATCC 90030 glucan synthase assessed as [3H]UDPG incorporation; design: species or system Nakaseomyces glabratus; outline: as §1
[30] = test system: Candida orthopsilosis; assay: Antifungal activity against Candida orthopsilosis H10 by CLSI method; format: functional; details: Lodderomyces orthopsilosis
[31] = test system: Candida orthopsilosis; assay: Antifungal activity against Candida orthopsilosis 981224 by CLSI method; format: functional; details: Lodderomyces orthopsilosis

CC[C@H](C)C[C@H](C)CCCCCCCCC(=O)N[C@H]1C[C@@H](O)[C@@H](NCCN)NC(=O)[C@@H]2[C@@H](O)CCN2C(=O)[C@H]([C@H](O)CCN)NC(=O)[C@H]([C@H](O)[C@@H](O)c2ccc(O)cc2)NC(=O)[C@@H]2C[C@@H](O)CN2C(=O)[C@H]([C@@H](C)O)NC1=O [CASPOFUNGIN]
MIC [1]: 0.03 µg/mL (≈ 0.0274 µM)
MIC [2]: 0.4 µg/mL (≈ 0.366 µM)
MIC [3]: 0.02 µg/mL (≈ 0.0183 µM)
IC50 [4]: 0.02515 µg/mL (≈ 0.023 µM)
Ki [4]: 0.08045 µg/mL (≈ 0.0736 µM)
MIC [5]: 0.2 µg/mL (≈ 0.183 µM)
IC50 [6]: 0.07948 µg/mL (≈ 0.0727 µM)
Ki [6]: 0.292 µg/mL (≈ 0.267 µM)
IC50 [7]: 0.01253 µg/mL (≈ 0.0115 µM)
Ki [7]: 0.00601 µg/mL (≈ 0.0055 µM)
MIC [8]: 1 µg/mL (≈ 0.915 µM)
IC50 [9]: 0.07919 µg/mL (≈ 0.0724 µM)
Ki [9]: 0.00393 µg/mL (≈ 0.00359 µM)
MIC [10]: 1.4 µg/mL (≈ 1.28 µM)
MIC [11]: 0.2 µg/mL (≈ 0.183 µM)
IC50 [12]: 0.04028 µg/mL (≈ 0.0368 µM)
Ki [12]: 0.0769 µg/mL (≈ 0.0703 µM)
MIC [13]: 2 µg/mL (≈ 1.83 µM)
MIC [14]: 4 µg/mL (≈ 3.66 µM)
IC50 [15]: 0.02121 µg/mL (≈ 0.0194 µM)
Ki [15]: 0.04799 µg/mL (≈ 0.0439 µM)
IC50 [16]: 0.1575 µg/mL (≈ 0.144 µM)
Ki [16]: 0.1945 µg/mL (≈ 0.178 µM)
IC50 [17]: 0.05816 µg/mL (≈ 0.0532 µM)
Ki [17]: 0.00429 µg/mL (≈ 0.00392 µM)
MIC [18]: 0.5 µg/mL (≈ 0.457 µM)
MIC [19]: 0.1 µg/mL (≈ 0.0915 µM)
Ki [20]: 0.00297 µg/mL (≈ 0.00272 µM)
IC50 [21]: 0.0006 µg/mL (≈ 0.000549 µM)
Ki [21]: 0.00046 µg/mL (≈ 0.000421 µM)
IC50 [22]: 0.07526 µg/mL (≈ 0.0688 µM)
Ki [22]: 0.0074 µg/mL (≈ 0.00677 µM)
IC50 [23]: 0.00052 µg/mL (≈ 0.000476 µM)
Ki [23]: 0.00095 µg/mL (≈ 0.000869 µM)
IC50 [24]: 0.06554 µg/mL (≈ 0.0599 µM)
Ki [24]: 0.18394 µg/mL (≈ 0.168 µM)
MIC [25]: 0.79 µg/mL (≈ 0.723 µM)
MIC [26]: 2.24 µg/mL (≈ 2.05 µM)
MIC [27]: 2.24 µg/mL (≈ 2.05 µM)
IC50 [28]: 1.32867 µg/mL (≈ 1.22 µM)
Ki [28]: 1.215 µg/mL (≈ 1.11 µM)
IC50 [29]: 0.00312 µg/mL (≈ 0.00285 µM)
MIC [30]: 1 µg/mL (≈ 0.915 µM)
MIC [31]: 0.79 µg/mL (≈ 0.723 µM)

CCCCCOc1ccc(-c2cc(-c3ccc(C(=O)N[C@H]4C[C@@H](O)[C@@H](O)NC(=O)[C@@H]5[C@@H](O)[C@@H](C)CN5C(=O)[C@H]([C@H](O)CC(N)=O)NC(=O)[C@H]([C@H](O)[C@@H](O)c5ccc(O)c(OS(=O)(=O)O)c5)NC(=O)[C@@H]5C[C@@H](O)CN5C(=O)[C@H]([C@@H](C)O)NC4=O)cc3)no2)cc1 [MICAFUNGIN] (X1-[Orn(4R-OH,5R-OH)]T[Hyp][hTyr(3S-OH,4S-OH,3'-OSO3H)][Gln(3R-OH)][Pro(3S-OH,4S-Me)]; lactam 1-C)
MIC [1]: 0.03 µg/mL (≈ 0.0236 µM)
MIC [2]: 0.05 µg/mL (≈ 0.0394 µM)
MIC [3]: 0.015 µg/mL (≈ 0.0118 µM)
IC50 [4]: 0.11373 µg/mL (≈ 0.0895 µM)
Ki [4]: 0.3825 µg/mL (≈ 0.301 µM)
MIC [5]: 0.02 µg/mL (≈ 0.0157 µM)
IC50 [6]: 0.9431 µg/mL (≈ 0.742 µM)
Ki [6]: 2.59 µg/mL (≈ 2.04 µM)
IC50 [7]: 0.49363 µg/mL (≈ 0.389 µM)
Ki [7]: 0.261 µg/mL (≈ 0.205 µM)
MIC [8]: 1.59 µg/mL (≈ 1.25 µM)
IC50 [9]: 0.34083 µg/mL (≈ 0.268 µM)
Ki [9]: 0.486 µg/mL (≈ 0.383 µM)
MIC [10]: 1.6 µg/mL (≈ 1.26 µM)
MIC [11]: 0.03 µg/mL (≈ 0.0236 µM)
IC50 [12]: 0.07032 µg/mL (≈ 0.0554 µM)
Ki [12]: 0.266 µg/mL (≈ 0.209 µM)
MIC [13]: 0.4 µg/mL (≈ 0.315 µM)
MIC [14]: 0.25 µg/mL (≈ 0.197 µM)
IC50 [15]: 0.24527 µg/mL (≈ 0.193 µM)
Ki [15]: 0.476 µg/mL (≈ 0.375 µM)
IC50 [16]: 0.11235 µg/mL (≈ 0.0884 µM)
Ki [16]: 0.51 µg/mL (≈ 0.401 µM)
IC50 [17]: 0.1527 µg/mL (≈ 0.12 µM)
Ki [17]: 0.1775 µg/mL (≈ 0.14 µM)
MIC [18]: 0.5 µg/mL (≈ 0.394 µM)
MIC [19]: 0.06 µg/mL (≈ 0.0472 µM)
IC50 [20]: 0.05825 µg/mL (≈ 0.0459 µM)
Ki [20]: 0.0275 µg/mL (≈ 0.0216 µM)
IC50 [21]: 0.01888 µg/mL (≈ 0.0149 µM)
Ki [21]: 0.0155 µg/mL (≈ 0.0122 µM)
IC50 [22]: 0.07752 µg/mL (≈ 0.061 µM)
Ki [22]: 0.248 µg/mL (≈ 0.195 µM)
IC50 [23]: 0.0102 µg/mL (≈ 0.00803 µM)
Ki [23]: 0.0235 µg/mL (≈ 0.0185 µM)
IC50 [24]: 0.15945 µg/mL (≈ 0.126 µM)
Ki [24]: 0.17901 µg/mL (≈ 0.141 µM)
MIC [25]: 1.59 µg/mL (≈ 1.25 µM)
MIC [26]: 1.12 µg/mL (≈ 0.882 µM)
MIC [27]: 1.26 µg/mL (≈ 0.992 µM)
IC50 [28]: 5.199 µg/mL (≈ 4.09 µM)
Ki [28]: 5.7065 µg/mL (≈ 4.49 µM)
IC50 [29]: 0.00068 µg/mL (≈ 0.000535 µM)
MIC [30]: 0.63 µg/mL (≈ 0.496 µM)
MIC [31]: 1.26 µg/mL (≈ 0.992 µM)
